Measurements gathered from unrelated publications.
Each line is one published result; the experiments were not run side by side.
Effect on: enzyme activity
Action: inhibitor
PDGFRA: Platelet-derived growth factor receptor alpha (PDGFRA, Homo sapiens, UniProt P16234)
PDGFRA D842V: Platelet-derived growth factor receptor alpha (PDGFRA, Homo sapiens, UniProt P16234, D842V)

| SMILES | target | method | tested at | inhibition [%] |
| --- | --- | --- | --- | --- |
| O=C(CSc1nc2nccnc2c(=O)n1CCc1ccccc1)Nc1nccs1 | PDGFRA | – | 10 µM | 16 |
| CC/C(=N\NC(=O)NCc1cccc(O)c1)c1ccc(O)c(C)c1O | PDGFRA D842V | – | 0.1 µM | 1.1 |
| CNC(=O)c1cc(Oc2ccc(NC(=O)Nc3ccc(Cl)c(C(F)(F)F)c3)cc2)ccn1 | PDGFRA | – | 0.3 µM | 35 |
| CCCS(=O)(=O)Nc1ccc(F)c(C(=O)c2c[nH]c3ncc(-c4ccc(Cl)cc4)cc23)c1F | PDGFRA | – | 1 µM | < 10 |
| COc1cc2ncnc(Nc3ccc(Oc4ccccc4)cc3C)c2cc1OC | PDGFRA D842V | – | 1 µM | -1 |
| CNCc1ccc(-c2cc(-c3nc(-c4ccc(S(=O)(=O)C(C)C)cc4)cnc3N)on2)cc1 | PDGFRA | – | 0.4 µM | 0 |
| COc1cc(-c2cc(-c3ccc(N4CCNCC4)cc3)cnc2N)cc(OC)c1OC | PDGFRA D842V | – | 0.1 µM | 54 |
| CNC(=O)c1cc2c(Oc3ccc(NC(=O)C4(C(=O)Nc5ccc(F)cc5)CC4)cc3)ccnc2cc1OC | PDGFRA D842V | radiometric | 1 µM | 73 |
| COc1cc2ncnc(Nc3ccc(Oc4ccccc4)c(C)c3C)c2cc1OC | PDGFRA | – | 1 µM | 6 |
| COc1cc2nccc(Oc3ccc(NC(=O)c4c5n(n(-c6ccc(F)cc6)c4=O)CCCC5)cc3)c2cc1OC | PDGFRA | – | 0.1 µM | 30 |
